Counter-ions that a name gives are not always drawn. Like-named read-outs stand apart in the source and are kept apart here.
Columns and labels:
[1] = biological target: T1, PPARαΔAB (Mus musculus, UniProt P23204); test: Primary drug-screening assay: restoration of BODIPY-C16-CoA; type: binding, murine; conditions: 20 mM glucose; for Recovery (ability to restore acyl-CoA binding): compound 1.25 μM, 10 nM BODIPY-C16-CoA, 200 nM PPARαΔAB
T1 sequence (P23204 101-468 limits assumed): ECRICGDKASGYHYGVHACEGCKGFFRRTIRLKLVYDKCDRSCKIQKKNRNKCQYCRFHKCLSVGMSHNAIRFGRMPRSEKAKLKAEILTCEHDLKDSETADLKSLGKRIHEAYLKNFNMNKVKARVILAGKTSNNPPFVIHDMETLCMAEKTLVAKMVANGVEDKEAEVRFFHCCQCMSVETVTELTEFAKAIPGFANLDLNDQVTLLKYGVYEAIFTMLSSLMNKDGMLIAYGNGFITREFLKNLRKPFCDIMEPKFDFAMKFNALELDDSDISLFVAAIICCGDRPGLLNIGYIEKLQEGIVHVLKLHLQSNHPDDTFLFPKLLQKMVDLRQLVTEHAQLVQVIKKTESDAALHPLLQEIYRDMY

[2] = biological target: T1, PPARαΔAB; type: binding, murine
Procedure, shortened: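 Intrinsic aromatic fluorescence quenching. 0.1 μM murine PPARαΔAB in 20 mM glucose in PBS titrated with test compound. Excitation 280 nm, emission 300–380 nm. Corrected for buffer, compound fluorescence and solvent. Kd calculated from maximal intensities, with double-reciprocal plots. Mean ± SEM, n = 3–4.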

[3] = biological target: T2, PPARα (Mus musculus, UniProt P23204); test: Transactivation assay, acyl-CoA oxidase reporter; type: cell-based; conditions: for Increase of PPARα transactivation (percentage change from no-compound control): basal, absence of glucose (Fig. 2C open bars); for Effect on clofibrate-induced PPARα transactivation: absence of glucose (Fig. 2D open bars)
T2 sequence (P23204 1-468): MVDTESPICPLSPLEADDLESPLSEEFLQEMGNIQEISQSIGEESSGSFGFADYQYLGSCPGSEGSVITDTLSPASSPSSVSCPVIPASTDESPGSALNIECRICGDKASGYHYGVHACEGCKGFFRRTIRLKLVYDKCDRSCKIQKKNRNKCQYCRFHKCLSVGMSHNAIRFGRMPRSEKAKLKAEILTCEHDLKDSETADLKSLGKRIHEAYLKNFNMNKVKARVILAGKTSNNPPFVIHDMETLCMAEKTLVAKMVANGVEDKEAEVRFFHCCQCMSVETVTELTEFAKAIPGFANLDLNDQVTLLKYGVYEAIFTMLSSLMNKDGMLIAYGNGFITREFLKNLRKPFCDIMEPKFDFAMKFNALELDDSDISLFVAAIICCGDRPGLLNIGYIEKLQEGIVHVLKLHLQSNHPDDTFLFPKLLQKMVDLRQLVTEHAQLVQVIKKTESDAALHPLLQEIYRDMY
Procedure, shortened: (§1)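 COS-7 cells in 24-well plates transfected with 0.4 μg full-length pSG5-PPARα, alone or with pSG5-mRXRα; 0.4 μg PPRE3-TK-LUC reporter; 0.04 μg pRL-CMV. Then serum-free, glucose-free DMEM for 2 h. Compound (10 μM) added at 0 or 20 mM glucose, ±10 μM clofibrate, for 24 h. Firefly luciferase normalized to Renilla. Results given as percentage of clofibrate-induced PPARα activity, or percentage change from no-compound control; mean ± SEM, n = 3.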

[4] = biological target: T3, PPARα-RXRα heterodimers (Mus musculus, UniProt P23204); test: Transactivation assay, acyl-CoA oxidase reporter; type: cell-based
T3 sequence (P23204 1-468): T2 sequence (P23204 1-468)
T3 sequence (P28700 1-467 partner): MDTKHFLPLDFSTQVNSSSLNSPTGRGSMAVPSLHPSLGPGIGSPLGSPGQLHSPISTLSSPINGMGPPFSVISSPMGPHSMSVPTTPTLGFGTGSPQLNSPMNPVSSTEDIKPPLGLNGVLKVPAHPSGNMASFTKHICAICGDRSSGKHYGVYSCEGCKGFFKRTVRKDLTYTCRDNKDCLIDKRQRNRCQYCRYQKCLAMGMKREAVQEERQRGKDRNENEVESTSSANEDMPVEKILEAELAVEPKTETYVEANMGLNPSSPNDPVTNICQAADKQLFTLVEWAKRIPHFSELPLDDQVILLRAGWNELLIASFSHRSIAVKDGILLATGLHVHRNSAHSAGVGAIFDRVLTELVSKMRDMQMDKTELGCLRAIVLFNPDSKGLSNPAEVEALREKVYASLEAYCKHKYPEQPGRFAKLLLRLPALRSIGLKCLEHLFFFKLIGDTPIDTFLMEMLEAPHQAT
Procedure, shortened: as §1

[5] = biological target: T1, PPARαΔAB; test: PPARα binding assays to BODIPY-C16 fatty acid or fatty acyl-CoA; parameters: species or system murine; conditions: high glucose (20 mM)
Procedure, shortened: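 50 nM BODIPY-C16 or BODIPY-C16-CoA prebound to 100 nM murine PPARαΔAB, then titrated with glucose. Excitation 460 nm, emission 490–540 nm. Background-corrected maximal intensities expressed as percentage change in binding versus the no-glucose control.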

[6] = biological target: T1, PPARαΔAB; test: Circular dichroism, PPARα secondary structure; parameters: species or system murine; conditions: 20 mM glucose, 0.8 μM PPARαΔAB; mean ± SEM (n = 4)
Procedure, shortened: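 Murine PPARαΔAB (N-terminal truncation), expressed in E. coli BL21(DE3)pLysS and purified, at 0.8 μM with 0 or 20 mM glucose. Ten CD scans averaged per spectrum. Secondary structure fractions estimated by SELCON3, CDSSTR and CONTIN/LL. Mean ± SEM, n = 4; Student's t-test.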

[7] = read-out: Kd (binding affinity of PPARα for each compound), 0.1 μM PPARαΔAB in 20 mM glucose in PBS, mean ± SEM (n = 3–4)
[8] = compound 10 μM, 10 μM clofibrate, 20 mM glucose (Fig. 2F)
[9] = compound 10 μM, 10 μM clofibrate

SMILES	Recovery (ability to restore acyl-CoA binding) [1]	Kd [2]	Effect on clofibrate-induced PPARα-RXRα activity [4, 8]	other results
CC(=O)N[C@@H]1[C@@H](O)[C@H](O)[C@@H](CO)O[C@@H]1O [Acetylglucosamine]	63.8%			Kd [2, 7]: 33.3 ± 3 nM; Increase of PPARα transactivation (percentage change from no-compound control) ([3]; compound 10 μM): ≥ 50%
CC(=O)O[C@@H]1C[C@H]2C(C)(C)C(=O)C=C[C@]2(C)[C@H]2CC[C@@]3(C)[C@H](c4ccoc4)OC(=O)[C@H]4O[C@]43[C@@]21C [Gedunin]	62.3%	21.9 ± 1.8 nM	significantly decreased	Effect on clofibrate-induced PPARα transactivation [3, 9]: decreases; Effect on basal PPARα activity ([3]; compound 10 μM, with or without glucose (Fig. 2C)): significantly reduced; Effect on clofibrate-induced PPARα-RXRα activity ([4]; compound 10 μM, 10 μM clofibrate, absence of glucose (Fig. 2F)): significantly affected activity; Effect on basal PPARα-RXRα heterodimer activity ([4]; compound 10 μM, with or without glucose (Fig. 2E)): decreased activity
CN1[C@@H]2CC[C@H]1C[C@@H](OC(=O)[C@H](CO)c1ccccc1)C2 [Hyoscyamine]	86.4%	14.8 ± 2.8 nM		
NC(=O)c1cnccn1 [Pyrazinamide]	68.6%	28.4 ± 2.3 nM	significantly decreased	
CN=C(N)NCCC[C@H](N)C(=O)O.Cl [Targinine hydrochloride, reference compound]	67.5%		significantly decreased	Kd [2, 7]: 33.5 ± 3.5 nM; Increase of PPARα transactivation (percentage change from no-compound control) ([3]; compound 10 μM): ≥ 50%
NCCCC(=O)O [g-aminobutyric acid]	85.5%			Kd [2, 7]: 29.5 ± 4.1 nM
OC[C@H]1OC(O)[C@H](O)[C@@H](O)[C@@H]1O (stereo partly drawn) [glucose]				Decrease in BODIPY-C16-CoA fluorescence intensity ([1]; plate assay controls): ~ 30%; Effect of glucose on BODIPY-C16 (fatty acid) binding to PPARα ([5]; 50 nM BODIPY-C16, 100 nM PPARαΔAB (Fig. 1D)): not affected; Effect of glucose on BODIPY-C16-CoA binding to PPARα ([5]; 50 nM BODIPY-C16-CoA, 100 nM PPARαΔAB (Fig. 1C, 1D)): significantly decreased; Increase of transactivation by glucose over clofibrate alone ([3]; 10 μM clofibrate, 20 mM glucose, PPARα alone (Fig. 2B)): 3- to 4 fold; Effect of glucose on basal transactivation ([3]; 20 mM glucose, no other ligand, PPARα alone (Fig. 2A)): no significant effect; Increase of transactivation by glucose over clofibrate alone ([4]; 10 μM clofibrate, 20 mM glucose, PPARα-RXRα heterodimers (Fig. 2B)): 3- to 4 fold; Effect of glucose on basal transactivation ([4]; 20 mM glucose, no other ligand (Fig. 2A)): increased activity; Turns [6]: 20.2 ± 0.7%; Unordered [6]: 30.7 ± 0.8 %; α-Helices Distorted, Hd [6]: 10.8 ± 0.3 %; α-Helices Regular, Hr [6]: 14.3 ± 0.3 %; β-Sheets Distorted, Sd [6]: 8.8 ± 0.5 %; β-Sheets Regular, Sr [6]: 14.4 ± 1.2 %
COc1cccc(OC)c1C(=O)N[C@@H]1C(=O)N2[C@@H]1SC(C)(C)[C@@H]2C(=O)O [methicillin sodium]				Direct binding to PPARα (change of intrinsic fluorescence) ([2]; 20 mM glucose): no binding

The next lines start with results.

Recovery (ability to restore acyl-CoA binding) [1]	Kd [2]	Effect on clofibrate-induced PPARα-RXRα activity [4, 8]	SMILES	other results
82.0%	26.3 ± 3.2 nM	significantly decreased	CCCC1O[C@@H]2C[C@H]3[C@@H]4CCC5=CC(=O)C=C[C@]5(C)[C@H]4[C@@H](O)C[C@]3(C)[C@]2(C(=O)CO)O1 (stereo partly drawn) [Budesonide]	
64.7%	26.3 ± 2.8 nM		CCOC(=O)[C@H](CCc1ccccc1)N[C@@H](C)C(=O)N1CCC[C@H]1C(=O)O [Enalapril maleate]	
81.3%	22.5 ± 2 nM		O=C1NS(=O)(=O)c2ccccc21 [Saccharin]	Effect on clofibrate-induced PPARα transactivation [3, 9]: significant increases
83.1%	25.8 ± 6 nM		NC(=O)c1ccccc1O [Salicylamide]	
73.9%	31.4 ± 3.6 nM		c1ccc(CC2=NCCN2)cc1 [Tolazoline hydrochloride]	
97.1%	35.1 ± 3.7 nM	significantly decreased	Cc1ccc(C(=O)c2ccc(CC(=O)O)n2C)cc1 [Tolmetin sodium, reference compound]	Increase of PPARα transactivation (percentage change from no-compound control) ([3]; compound 10 μM): ≥ 50%
